dFosB act-1 = mouse delta FosB homodimer activation. P13346. activation, % at 25 µM. purified delta FosB, TAMRA-CDK5 oligo fluorescence polarization; percent of positive-control signal above neutral wells. actives 0.99% (n = 340,000);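 active = mean activation above about 17%, with every replicate also reaching it, limit read from the data, passing the limit was not always enough; inconclusive = only one of the two conditions met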
CDK5 inh = blocks human CDK5/p35 kinase activity; Recombinant CDK5/p35, ADP-Glo luminescence, 60 min; inhibition, % at 10 µM; Q00535+Q15078; actives 0.01% (n = 330,000);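 active = highest replicate inhibition of at least 50% and at least 75% of replicates reaching 50%; inconclusive = only one of the two criteria met; inactive = both criteria failed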;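 note: plate controls were DMSO neutral control for no effect and GW8510 at 10 µM for full effect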
Target sequence (Q00535 whole entry, looked up): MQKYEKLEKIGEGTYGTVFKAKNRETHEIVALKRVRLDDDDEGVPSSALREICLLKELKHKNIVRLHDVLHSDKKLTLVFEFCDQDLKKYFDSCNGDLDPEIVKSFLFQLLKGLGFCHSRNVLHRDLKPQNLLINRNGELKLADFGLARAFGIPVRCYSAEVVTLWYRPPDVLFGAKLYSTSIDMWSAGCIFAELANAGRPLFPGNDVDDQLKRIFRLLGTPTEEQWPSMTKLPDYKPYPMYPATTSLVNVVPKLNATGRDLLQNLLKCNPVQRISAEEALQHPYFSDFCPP
Target sequence (Q15078 whole entry, looked up): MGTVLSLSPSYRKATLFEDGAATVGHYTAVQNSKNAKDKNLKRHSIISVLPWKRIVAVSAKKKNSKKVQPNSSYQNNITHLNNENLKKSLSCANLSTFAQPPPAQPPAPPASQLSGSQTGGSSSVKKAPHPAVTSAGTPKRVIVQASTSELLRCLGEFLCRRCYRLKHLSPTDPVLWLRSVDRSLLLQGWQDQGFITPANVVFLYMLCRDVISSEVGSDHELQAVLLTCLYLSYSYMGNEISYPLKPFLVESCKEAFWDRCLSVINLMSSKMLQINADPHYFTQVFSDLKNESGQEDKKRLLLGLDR
SR-BI DiI inh = inhibitors of mouse SR-BI mediated HDL lipid uptake | inhibition, % at 12.5 µM | ldlA[mSR-BI] CHO cells, DiI-HDL uptake fluorescence, 3 h | actives 0.96% (n = 320,000);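 active = mean replicate inhibition of at least 70% and a set share of replicates each scoring 70 or more; inconclusive = meets just one of the two criteria; inactive = fails both criteria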;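 note: 0% = median of neutral control wells and 100% = median of positive control wells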
SR-BI uptake up = SR-BI HDL lipid transfer activation | activation, % at 12.5 µM | actives 0.096% (n = 320,000) | CHO ldlA[mSR-BI] cells, DiI-HDL uptake fluorescence, 3 h; 100 = double the neutral-control signal;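 active = mean replicate activation of at least 60% and every replicate at or above 60%; inconclusive = mean or all-replicate condition met, but not both; inactive = mean below 60% and not all replicates reaching 60%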;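 note: 0% = median plate neutral-control signal and 100% = twice that signal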
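Assay system: LDL receptor-deficient CHO ldlA cells overexpressing murine SR-BI / Medium: BSA-supplemented, HEPES-buffered Ham's F12, pH 7.4 / Probe or stimulus: DiI-labelled HDL at 10 µg/mL final / Timing: compound with DiI-HDL co-incubation, 3 h at 37 °C / Technique: bottom-read cell fluorescence after medium removal, ex 550/em 595 nm / Measure: HDL uptake via cellular fluorescence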
Dyrk1A ADPGlo = blocks rat Dyrk1A kinase activity. Q63470. ADP-Glo luminescence, NFATc1 peptide. inhibition, % at 12.5 µM. actives 0.43% (n = 310,000). AID 504441;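 note: plate controls were vehicle with enzyme for no effect and no enzyme for full effect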
NSD2 inh = inhibitors of human histone methyltransferase NSD2; actives 0.54% (n = 310,000); O96028; NSD2 peptide methylation, AlphaScreen, 120 min; AID 743445; inhibition, % at 12.5 µM
dFosB act-2 = activators of mouse delta FosB homodimer DNA binding. purified delta FosB, TAMRA-CDK5 oligo fluorescence polarization; normalised: neutral wells 0, positive control 100. shares compounds with dFosB act-1. activation, % at 24.9 µM. 2,400 tested, under 10 active;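 active = highest replicate activation at or above 34% and every replicate reaching that threshold; inconclusive = meets only one of the two criteria; inactive = meets neither criterion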;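 note: higher polarization means more probe DNA bound by delta FosB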
* hit, by the source's call; ? = inconclusive; / = no result given. Compounds with a hit are over-represented: about 2.5% of the library has one in this group of screens. Cut-off read from the data, not from the text of the source, unless noted: active = inhibition above about 50%; inactive = the rest.

SMILES	dFosB act-1	CDK5 inh	SR-BI DiI inh	SR-BI uptake up	Dyrk1A ADPGlo	NSD2 inh	dFosB act-2
Cc1cc(C(F)(F)F)c(C#N)c(SCC(=O)Nc2nc3cc(Br)ccc3s2)n1	37*	0	-12	12	4	/	7
COc1ccc(CCNC(=O)CCn2c(SCC#N)nc3ccccc3c2=O)cc1OC	22*	0	22	-22	-1	10	1
O=C(COC(=O)c1ccc([N+](=O)[O-])o1)NC1CCCC1	-3	2	-18	18	5	5	/
CCc1cc2c(=O)oc(-c3ccccc3F)nc2s1	-20	1	-15	15	-2	-4	/
Cc1onc(-c2ccccc2)c1C(=O)NC(=S)NNC(=O)c1cc(-c2ccc(F)cc2)n[nH]1	29*	1	44	-44	5	-2	-1
COc1ccc(Br)cc1C(=O)CCC(=O)OCC(=O)Nc1cc(C(N)=O)cc(C(N)=O)c1	-5	1	-34	34	-5	-2	/
O=C(NC1CCN(Cc2ccccc2)CC1)c1ccc(S(=O)(=O)NCc2ccco2)cc1	-3	2	13	-13	-10	5	/
Cc1c(C(=O)c2ccc(F)cc2F)c2ccccn2c1CCC#N	6	-1	19	-19	3	1	/
COc1cc(-c2ccc3sc(-c4ccsc4)c(C#CCO)c3c2)cc(OC)c1OC	-6	-3	69	-69	2	/	/
O=C(Cn1nc(C(=O)O)c2ccccc2c1=O)Nc1ccccc1C(F)(F)F	78*	-1	/	/	-5	-2	4
O=C(N/N=C/c1cccnc1)c1sc2ccccc2c1Cl	-41	0	10	-10	0	1	/
CCc1ccc(C(=O)/C=C/c2ccc([N+](=O)[O-])o2)cc1	-9	1	13	-13	-5	-3	/
CCOc1ccc(-n2c(=O)c3sccc3n(Cc3ccc(C)cc3)c2=O)cc1	26*	-1	/	/	-3	-3	5
NS(=O)(=O)c1ccc(CNC(=O)c2cc(-c3ccccn3)nc3ccc(Cl)cc23)cc1	21*	3	12	-12	2	-3	-2
COc1ccc(N=Nc2ccc(O)c3ncccc23)cc1	-8	-2	49	-49	2	/	/
Cn1c2ccccc2c2cc(C(=O)OCC(=O)N3CC(=O)Nc4ccccc43)sc21	39*	0	47	-47	-7	-1	3
CC(C)c1ccc(N(CC(=O)NCc2ccco2)C(=O)CCC(=O)Nc2nccs2)cc1	-18	-2	/	/	-3	-3	/
CCOC(=O)CCCCC(=O)c1[nH]c(=O)[nH]c1CSc1nc(C)cc(C)n1	-5	0	-13	13	0	/	/
Cc1ccc(NC(=O)Nc2nc3ccccc3s2)cc1NC(=O)Nc1nc2ccccc2s1	32*	1	24	-24	-2	-3	1
Nc1cccc2c(O)cc(S(=O)(=O)O)cc12	-28	-22	17	-17	/	/	/
N#Cc1ccc(NC(=O)c2cc(-c3cccs3)on2)cc1	22*	1	19	-19	0	0	6
Cn1ncc(Br)c1C(=O)NC1CCCCCC1	-2	0	-5	5	1	-1	/
COc1ccc(-c2nnc(SCC(=O)Nc3cccc(Cl)c3)o2)cc1	38*	0	5	-5	-5	0	3
CC(C)(C)c1ccc(-c2nnc3n2N=C(c2ccc4ccccc4c2)CS3)cc1	/	/	/	/	/	18	/
CC1CCCCN1C(=O)c1cc(S(=O)(=O)N2CCOCC2)ccc1Cl (stereo unspecified)	1	0	-15	15	-4	-4	/
SMILES	dFosB act-1	CDK5 inh	SR-BI DiI inh	SR-BI uptake up	Dyrk1A ADPGlo	NSD2 inh	dFosB act-2
O=[N+]([O-])c1ccc(OCCOc2ccccc2/C=N/n2cnnc2)cc1	36*	0	-12	12	-1	2	5
Cc1c(NC(=O)C2CCCN(S(=O)(=O)c3ccc(F)cc3)C2)c(=O)n(-c2ccccc2)n1C (stereo unspecified)	/	/	/	/	/	5	/
C[C@H](NC(=O)OCc1ccccc1)C(=O)NNC(=O)[C@H](Cc1ccccc1)NC(=O)OC(C)(C)C	27*	-1	0	0	2	/	2
O=C(COC(=O)c1cc([N+](=O)[O-])ccc1NCCO)Nc1cccc(S(=O)(=O)N2CCCC2)c1	31*	-1	31	-31	0	0	1
O=C(Cn1nc(-c2ccccc2)ccc1=O)Nc1ccc(-n2cnnn2)cc1	58*	2	-116	116*	1	3	2
CCOc1ccc(-c2c(C(=O)N/N=C/c3ccc(Cl)cc3)nnn2-c2nonc2N)cc1	45*	/	55	-55	/	-1	5
CCN(CC)CCN(C(=O)c1cc2c(ccc3ccccc32)oc1=O)c1nc2cc3c(cc2s1)OCCO3	71*	-3	-10	10	/	17	0
COc1ccc2nc(N(CCN(C)C)C(=O)c3ccc(C(=O)c4ccccc4)cc3)sc2c1	31*	0	8	-8	0	19	0
O=C(N/N=C/c1cccc(OC2CSC2)c1)c1ccccc1O	29*	0	-9	9	3	0	-1
CC(=O)Nc1ccc(NC(=O)COC(=O)c2ccc(S(=O)(=O)N(C)c3ccccc3)cc2)cc1	38*	-4	29	-29	0	-8	0
CCCCCCCCCCCC1N=C(N)NC(CCCO)=C1C(=O)OC (stereo unspecified)	42*	4	-3	3	3	11	?
Cc1cc(C)c(S(=O)(=O)N2CCCOC2CNC(=O)C(=O)NCc2cccnc2)c(C)c1 (stereo unspecified)	0	3	4	-4	-1	0	/
COc1ccc(-n2nc(C(=O)NCC(=O)N3CCC(C(N)=O)CC3)c3ccccc3c2=O)cc1	-9	1	-3	3	0	1	/
O=C(COC(=O)Cc1c(F)cccc1Cl)Nc1ccc2[nH]c(=O)[nH]c2c1	-6	1	-14	14	12	4	/
COc1ccc2[nH]c3c(=O)n(CCCC(=O)NC4CCC(C)CC4)c(=S)[nH]c3c2c1 (stereo unspecified)	53*	1	-3	3	0	2	-6
COc1ccc(C(=O)O)cc1S(=O)(=O)Nc1cc(S(=O)(=O)Nc2ccc(C)c(Cl)c2)ccc1Cl	/	/	/	/	/	2	/
S=C(Nc1ccc(Cl)cc1)c1nc2ccccc2[nH]1	29*	1	123*	-123	1	-1	1
Cn1cc(CN2CCC(C(=O)NC(c3ccc(F)cc3)c3ccc4ccccc4n3)CC2)c2ccccc21 (stereo unspecified)	/	/	/	/	/	13	/
CCCCOc1ccc(C(=O)NCC(=O)NCC(c2ccc(F)cc2)N2CCOCC2)cc1 (stereo unspecified)	-2	-1	-8	8	-9	-5	/
COc1cc2c(cc1OC)-c1cc3ccc4c(c3c[n+]1CC2)OCO4	38*	-1	8	-8	16	/	-22
